S100A4 MyoIIA: inhibitors of human S100A4 binding to myosin IIA peptide | S100A4/TAMRA-MyoIIA peptide fluorescence polarization | hit rate 0.14% among 360,000 | inhibition, % at 10.7 µM | AID 652163 | P26447;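 active means mean inhibition of at least 70% across replicates, with every replicate also reaching that level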
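Material: S100A4 monomer protein / Buffer or medium: 50 mM HEPES pH 7.2, 10 mM CaCl2, 100 mM KCl / Times: 5 min incubation before reading / Benchmarks: neutral control DMSO, positive control TFP / Reagent: labelled myosin peptide probe, 5 nM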
ERAP1 HTS inh: blocks human ERAP1 aminopeptidase activity; recombinant ERAP1, Leu-AMC fluorescence, 60 min; Q9NZ08; inhibition, % at 10.7 µM; hit rate 0.15% among 340,000; AID 652197;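 active means mean replicate inhibition of at least 30%, or all replicates individually reaching that 30% level; inactive means mean below 30% and not every replicate reaching it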
Target sequence (Q9NZ08 whole entry, looked up): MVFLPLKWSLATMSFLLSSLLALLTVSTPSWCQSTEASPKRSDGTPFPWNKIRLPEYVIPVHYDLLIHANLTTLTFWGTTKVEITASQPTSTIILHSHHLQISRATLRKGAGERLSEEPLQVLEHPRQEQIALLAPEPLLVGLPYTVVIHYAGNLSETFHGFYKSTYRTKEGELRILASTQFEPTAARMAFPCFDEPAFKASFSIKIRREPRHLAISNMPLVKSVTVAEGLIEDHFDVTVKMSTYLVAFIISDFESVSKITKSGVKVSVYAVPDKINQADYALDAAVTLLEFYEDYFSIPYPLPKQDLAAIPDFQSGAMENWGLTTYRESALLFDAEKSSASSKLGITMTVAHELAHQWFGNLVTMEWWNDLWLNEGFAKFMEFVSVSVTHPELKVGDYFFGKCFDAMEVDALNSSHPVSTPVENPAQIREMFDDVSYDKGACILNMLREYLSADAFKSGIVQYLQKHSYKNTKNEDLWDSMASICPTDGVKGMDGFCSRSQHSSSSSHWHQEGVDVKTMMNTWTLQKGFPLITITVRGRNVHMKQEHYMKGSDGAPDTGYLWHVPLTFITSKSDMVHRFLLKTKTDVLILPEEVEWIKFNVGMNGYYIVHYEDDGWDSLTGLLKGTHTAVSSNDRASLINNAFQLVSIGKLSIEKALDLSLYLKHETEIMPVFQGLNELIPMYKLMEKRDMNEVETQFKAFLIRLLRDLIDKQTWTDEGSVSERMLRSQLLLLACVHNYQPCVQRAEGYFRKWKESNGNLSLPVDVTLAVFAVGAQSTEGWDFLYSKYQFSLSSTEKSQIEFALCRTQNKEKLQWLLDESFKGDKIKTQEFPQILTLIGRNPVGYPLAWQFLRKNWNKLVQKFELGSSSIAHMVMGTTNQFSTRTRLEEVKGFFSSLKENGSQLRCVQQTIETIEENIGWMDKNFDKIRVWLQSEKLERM
CAL PDZ FP-1: inhibitors of human CAL PDZ peptide binding; Q9HD26; purified CAL PDZ, TMR-peptide fluorescence polarization, 1 h; inhibition, % at 24.9 µM; hit rate 0.92% among 300,000; AID 602252;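 active means mean inhibition of at least 30% with at least half of replicates also reaching 30%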
CAL PDZ FP-2: human CAL PDZ-peptide interaction inhibition; AID 504414; hit rate 0.02% among 330,000; inhibition, % at 20 µM; purified CAL PDZ, TMR-peptide fluorescence polarization, 1 h;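 active means highest replicate inhibition of at least 40%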
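Material: tagged CAL PDZ domain; buffer or medium: 25 mM sodium phosphate pH 7.4, 150 mM NaCl, TCEP, IgG, Thesit; compound dosing: single point, 20 µM; schedule: 1 h incubation at room temperature before polarization reading; measured by: FP readout, S and P plane fluorescence; read-out basis: percent inhibition from loss of millipolarization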
SIRT5 block: blocks human SIRT5 desuccinylation of peptide; Q9NXA8; Purified SirT5, succinyl-peptide AMC, trypsin-coupled fluorescence; inhibition, % at 15 µM; hit rate 1.1% among 330,000; AID 652115; in the data active means inhibition above about 15%
DENV2 CPE rescue: protects cells from dengue virus 2 cytopathic effect | DENV2-infected cells, cytopathic effect rescue, plate reader | CPE inhibition, % at 9.99 µM | hit rate 1.7% among 350,000 | AID 651640; in the data active means CPE inhibition above about 20%, passing the limit was not always enough; tested in BHK-21 cells
Numbers stand for hits. Shown are actives, neighbours in structure and some others; about 2.9% of the full set was active somewhere.

What do the screens show for `COc1ccc(S(=O)(=O)Nc2ccc3c(c2)C(=O)N([C@@H](C)CO)C[C@H](C)[C@H](CN(C)Cc2ccncc2)OCCCC[C@@H](C)O3)cc1`?
S100A4 MyoIIA: inactive; ERAP1 HTS inh: inactive; SIRT5 block: inactive; DENV2 CPE rescue: inactive

Results for CN(C)Cc1cc(C(C)(C)C)cc(N2CCOCC2)c1O ?
S100A4 MyoIIA: inactive; ERAP1 HTS inh: inactive; CAL PDZ FP-1: 89; CAL PDZ FP-2: inactive; DENV2 CPE rescue: inactive

How did Cc1noc(C)c1NC(=O)N(C)C[C@@H]1OCCCC[C@H](C)Oc2ccc(NS(=O)(=O)c3cccs3)cc2C(=O)N([C@@H](C)CO)C[C@H]1C do in these assays?
S100A4 MyoIIA: inactive; ERAP1 HTS inh: inactive; SIRT5 block: inactive; DENV2 CPE rescue: 22

What do the screens show for `O=C(COC(=O)Cc1c(F)cccc1Cl)NNC(=O)c1ccccc1`?
S100A4 MyoIIA: inactive; ERAP1 HTS inh: inactive; CAL PDZ FP-1: inactive; CAL PDZ FP-2: inactive; SIRT5 block: inactive; DENV2 CPE rescue: inactive

How did COc1ccc2c3c(n(C)c2c1)[C@H](CO)N(C)CC31CN(CC2CC2)C1 do in these assays?
S100A4 MyoIIA: inactive; ERAP1 HTS inh: inactive; SIRT5 block: inactive; DENV2 CPE rescue: inactive

Results for CCC(C)(C)NC(=O)CN(Cc1ccco1)C(=O)CCC(=O)Nc1nccs1 ?
S100A4 MyoIIA: inactive; ERAP1 HTS inh: inactive; CAL PDZ FP-1: 64; CAL PDZ FP-2: inactive; SIRT5 block: inactive; DENV2 CPE rescue: inactive

What do the screens show for `Cc1ccc(NC(=O)C2CCCN2C(=O)c2cccs2)c(C)c1` (centres undefined)?
S100A4 MyoIIA: inactive; ERAP1 HTS inh: 56; CAL PDZ FP-1: inactive; CAL PDZ FP-2: inactive; SIRT5 block: inactive; DENV2 CPE rescue: inactive

Results for COc1ccc(OC)c(C2Nc3ccccc3NC3=C2C(=O)CC(C)(C)C3)c1 (centres undefined) ?
S100A4 MyoIIA: inactive; ERAP1 HTS inh: inactive; CAL PDZ FP-1: inactive; CAL PDZ FP-2: inactive; SIRT5 block: 19.6; DENV2 CPE rescue: inactive

What do the screens show for `Cc1cc(CN(C)C(=O)c2cc(COc3ccc4ncccc4c3)on2)on1`?
S100A4 MyoIIA: inactive; CAL PDZ FP-1: 76; CAL PDZ FP-2: inactive; SIRT5 block: inactive; DENV2 CPE rescue: inactive

What do the screens show for `CCOc1ccccc1CN1CCC(n2nccc2NC(=O)C2CCCC2)CC1`?
S100A4 MyoIIA: inactive; ERAP1 HTS inh: inactive; CAL PDZ FP-1: inactive; CAL PDZ FP-2: 112; SIRT5 block: inactive; DENV2 CPE rescue: inactive

How did COc1cccc(-c2ccc3c(c2)[C@H]2[C@H](CCN2S(=O)(=O)c2ccccc2C)[C@H](CO)N3)c1 do in these assays?
S100A4 MyoIIA: inactive; ERAP1 HTS inh: inactive; SIRT5 block: inactive; DENV2 CPE rescue: 39

How did CN1C(=O)c2cc(NC(=O)C3CCCCC3)ccc2OC[C@@H]2O[C@H](CC(=O)NCc3ccccc3F)CC[C@@H]21 do in these assays?
S100A4 MyoIIA: inactive; ERAP1 HTS inh: inactive; SIRT5 block: inactive; DENV2 CPE rescue: inactive

What do the screens show for `O=C(NC[C@H]1[C@H](c2ccccc2)[C@@H](CO)N1Cc1cccnc1)c1ccccn1`?
S100A4 MyoIIA: inactive; ERAP1 HTS inh: inactive; SIRT5 block: inactive; DENV2 CPE rescue: 38

What do the screens show for `O=C(NCC(c1ccco1)N1CCN(c2ccccc2F)CC1)C1CCCCC1` (centres undefined)?
S100A4 MyoIIA: inactive; ERAP1 HTS inh: inactive; CAL PDZ FP-1: inactive; CAL PDZ FP-2: inactive; SIRT5 block: 20; DENV2 CPE rescue: inactive

How did C[C@@H]1CCCCO[C@H](CN(C)C(=O)NC2CCCCC2)[C@@H](C)CN([C@@H](C)CO)C(=O)c2cc(NC(=O)Nc3ccc(C(F)(F)F)cc3)ccc2O1 do in these assays?
S100A4 MyoIIA: 143; ERAP1 HTS inh: inactive; SIRT5 block: inactive; DENV2 CPE rescue: inactive

Results for CC1CCCCC1NC(=O)CN1C(=O)NC(Cc2ccccc2)(Cc2ccccc2)C1=O (centres undefined) ?
CAL PDZ FP-1: inactive; CAL PDZ FP-2: inactive

How did Cc1cc2nc(CCl)cc(=O)n2[nH]1 do in these assays?
S100A4 MyoIIA: inactive; ERAP1 HTS inh: inactive; CAL PDZ FP-2: inactive; SIRT5 block: inactive; DENV2 CPE rescue: inactive

Results for CN(C)/N=C/C=C1\CC/C(=C\c2ccc(Br)cc2)C1=O ?
CAL PDZ FP-1: 49; CAL PDZ FP-2: inactive

How did COC(=O)C1CCC(=S)N1C(=O)c1ccccc1 (centres undefined) do in these assays?
S100A4 MyoIIA: inactive; ERAP1 HTS inh: inactive; CAL PDZ FP-1: inactive; CAL PDZ FP-2: inactive; DENV2 CPE rescue: inactive

What do the screens show for `CC(=O)c1cn(CC(=O)Nc2cccc(C)c2C)c2ccccc12`?
S100A4 MyoIIA: inactive; ERAP1 HTS inh: inactive; CAL PDZ FP-1: inactive; CAL PDZ FP-2: inactive; SIRT5 block: 22; DENV2 CPE rescue: inactive

How did O=C(c1ccc(F)cc1)N1CC(=O)N2[C@H](CO)[C@H](c3ccc(C#Cc4ccc(F)cc4)cc3)[C@H]2C1 do in these assays?
S100A4 MyoIIA: inactive; ERAP1 HTS inh: inactive; SIRT5 block: inactive; DENV2 CPE rescue: inactive

How did O=C(Nc1ccc2c(c1)[C@H]1C[C@@H](CC(=O)N3CCCCC3)O[C@@H](CO)[C@H]1O2)NC1CCCCC1 do in these assays?
S100A4 MyoIIA: inactive; ERAP1 HTS inh: inactive; SIRT5 block: inactive; DENV2 CPE rescue: inactive

How did O=C1CN(S(=O)(=O)Cc2ccccc2)C[C@H]2[C@H](c3ccc(C#Cc4ccc(F)cc4)cc3)[C@H](CO)N12 do in these assays?
S100A4 MyoIIA: inactive; ERAP1 HTS inh: inactive; SIRT5 block: inactive; DENV2 CPE rescue: inactive

What do the screens show for `CC(/C=N/N1CCN(c2ccccc2)CC1)=C\c1ccccc1`?
S100A4 MyoIIA: inactive; ERAP1 HTS inh: inactive; CAL PDZ FP-2: inactive; SIRT5 block: inactive; DENV2 CPE rescue: inactive

Results for O=C(COc1ccccc1)NCC(c1ccco1)N1CCN(c2ccc(F)cc2)CC1 (centres undefined) ?
S100A4 MyoIIA: inactive; ERAP1 HTS inh: inactive; CAL PDZ FP-1: inactive; CAL PDZ FP-2: inactive; SIRT5 block: 19; DENV2 CPE rescue: inactive

Results for COC1OC(c2ccccc2)=C(c2ccc(C(N)=O)cc2)c2ccc(F)cc21 (centres undefined) ?
S100A4 MyoIIA: inactive; ERAP1 HTS inh: inactive; SIRT5 block: 36; DENV2 CPE rescue: inactive

Results for O=C(O)[C@@H]1[C@@H](CO)[C@@H]2Cn3c(ccc(-c4ccccc4F)c3=O)[C@@H]2N1Cc1ccccc1 ?
S100A4 MyoIIA: inactive; ERAP1 HTS inh: inactive; SIRT5 block: 19; DENV2 CPE rescue: inactive

Results for COc1ccc(S(=O)(=O)N2CCCCC2)cc1NC(=O)C1CC1 ?
S100A4 MyoIIA: inactive; ERAP1 HTS inh: inactive; CAL PDZ FP-1: 32; CAL PDZ FP-2: inactive; SIRT5 block: inactive; DENV2 CPE rescue: inactive

What do the screens show for `Cc1cc2c(=Cc3ccc(N(C)C)cc3)c3ccccc3n2[n+]1C`?
S100A4 MyoIIA: inactive; ERAP1 HTS inh: inactive; CAL PDZ FP-1: inactive; CAL PDZ FP-2: inactive; SIRT5 block: inactive; DENV2 CPE rescue: inactive

What do the screens show for `O=C(COC(=O)C1=COCCO1)Nc1ccc(Br)cc1Br`?
S100A4 MyoIIA: inactive; ERAP1 HTS inh: inactive; CAL PDZ FP-1: 43.0; CAL PDZ FP-2: inactive; SIRT5 block: inactive; DENV2 CPE rescue: inactive
